Data from ChEMBL document CHEMBL2040809, “Synthesis and biological activity evaluation of cytidine-5'-deoxy-5-fluoro-N-[(alkoxy/aryloxy)] carbonyl-cyclic 2',3'-carbonates” (Eur J Med Chem, 2012).
≈ marks a conversion by molar mass, not a printed value.

Assays:
[1] = test system: NCI-H69; test: Cytotoxicity against human NCI-H69 cells after 3 days MTT assay; format: functional, cell-based; settings: NCI-H69, 72 h
Summary of the method: (§1)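 Cells held as monolayers in DMEM with 10% supplement. Seeded in 96-well plates on day 0 at densities set by doubling time: 1 × 10⁴/mL for HeLa and NCI-69, 2 × 10⁴/mL for MCF-7, 3 × 10⁴/mL for PZ-HPV-7. Five dilutions (10⁻⁸–5 × 10⁻⁶ mol/l), freshly prepared, added for 72 h. Growth read by MTT (succinate dehydrogenase activity); IC50 derived.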

[2] = Cytotoxicity against human PZ-HPV-7 cells after 3 days MTT assay; format: functional, cell-based; settings: 72 h; summary of the method: as §1
[3] = test system: MCF7; test: Cytotoxicity against human MCF7 cells after 3 days MTT assay; format: functional, cell-based; settings: MCF7, 72 h; summary of the method: as §1
[4] = test system: HeLa; test: Cytotoxicity against human HeLa cells after 3 days MTT assay; format: functional, cell-based; settings: 72 h; summary of the method: as §1
[5] = test system: Salmonella typhimurium; test: Mutagenic activity in Salmonella typhimurium TA1535 at 0.312 to 5 mg/plate preincubated for 20 mins before addition in presence of liver S9 mixture; format: toxicity, organism-based; settings: salmonella enterica subsp. enterica serovar typhimurium
Summary of the method: (§2)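 Pre-incubation trial (Trial II) with histidine-dependent auxotrophs. Test solution is pre-incubated with bacterial suspension and S9 mix (10% v/v) or substitution buffer before plating on selective agar. Revertant colonies are counted against the concurrent vehicle control. Triplicate plates per dose and per control (negative, vehicle, positive reference mutagens).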

[6] = test system: Salmonella typhimurium; test: Mutagenic activity in Salmonella typhimurium TA1535 at 0.312 to 5 mg/plate preincubated for 20 mins before addition in absence of liver S9 mixture; format: toxicity, organism-based; settings: salmonella enterica subsp. enterica serovar typhimurium; summary of the method: as §2
[7] = test system: Salmonella typhimurium; test: Mutagenic activity in Salmonella typhimurium TA1537 at 0.312 to 5 mg/plate preincubated for 20 mins before addition in presence of liver S9 mixture; format: toxicity, organism-based; settings: salmonella enterica subsp. enterica serovar typhimurium; summary of the method: as §2
[8] = test system: Salmonella typhimurium; test: Mutagenic activity in Salmonella typhimurium TA1537 at 0.312 to 5 mg/plate preincubated for 20 mins before addition in absence of liver S9 mixture; format: toxicity, organism-based; settings: salmonella enterica subsp. enterica serovar typhimurium; summary of the method: as §2
[9] = test system: Salmonella typhimurium; test: Mutagenic activity in Salmonella typhimurium TA98 at 0.312 to 5 mg/plate preincubated for 20 mins before addition in presence of liver S9 mixture; format: toxicity, organism-based; settings: salmonella enterica subsp. enterica serovar typhimurium; summary of the method: as §2
[10] = test system: Salmonella typhimurium; test: Mutagenic activity in Salmonella typhimurium TA98 at 0.312 to 5 mg/plate preincubated for 20 mins before addition in absence of liver S9 mixture; format: toxicity, organism-based; settings: salmonella enterica subsp. enterica serovar typhimurium; summary of the method: as §2
[11] = test system: Salmonella typhimurium; test: Mutagenic activity in Salmonella typhimurium TA100 at 0.312 to 5 mg/plate preincubated for 20 mins before addition in presence of liver S9 mixture; format: toxicity, organism-based; settings: salmonella enterica subsp. enterica serovar typhimurium; summary of the method: as §2
[12] = test system: Salmonella typhimurium; test: Mutagenic activity in Salmonella typhimurium TA100 at 0.312 to 5 mg/plate preincubated for 20 mins before addition in absence of liver S9 mixture; format: toxicity, organism-based; settings: salmonella enterica subsp. enterica serovar typhimurium; summary of the method: as §2
[13] = test system: Salmonella typhimurium; test: Mutagenic activity in Salmonella typhimurium TA102 at 0.312 to 5 mg/plate preincubated for 20 mins before addition in presence of liver S9 mixture; format: toxicity, organism-based; settings: salmonella enterica subsp. enterica serovar typhimurium; summary of the method: as §2
[14] = test system: Salmonella typhimurium; test: Mutagenic activity in Salmonella typhimurium TA1535 at 0.312 to 5 mg/plate measured after incubation of upside down for 48 hrs in presence of liver S9 mixture; format: toxicity, organism-based; settings: salmonella enterica subsp. enterica serovar typhimurium, s9, 48 h
Summary of the method: (§3)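 Plate incorporation trial (Trial I) with histidine-dependent auxotrophs. Revertant colonies are counted against the concurrent vehicle control. Each dose and each control, including negative, vehicle and positive reference mutagens, run in triplicate plates.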

[15] = test system: Salmonella typhimurium; test: Mutagenic activity in Salmonella typhimurium TA1535 at 0.312 to 5 mg/plate measured after incubation of upside down for 48 hrs in absence of liver S9 mixture; format: toxicity, organism-based; settings: salmonella enterica subsp. enterica serovar typhimurium; summary of the method: as §3
[16] = test system: Salmonella typhimurium; test: Mutagenic activity in Salmonella typhimurium TA1537 at 0.312 to 5 mg/plate measured after incubation of upside down for 48 hrs in presence of liver S9 mixture; format: toxicity, organism-based; settings: salmonella enterica subsp. enterica serovar typhimurium, s9, 48 h; summary of the method: as §3
[17] = test system: Salmonella typhimurium; test: Mutagenic activity in Salmonella typhimurium TA1537 at 0.312 to 5 mg/plate measured after incubation of upside down for 48 hrs in absence of liver S9 mixture; format: toxicity, organism-based; settings: salmonella enterica subsp. enterica serovar typhimurium; summary of the method: as §3
[18] = test system: Salmonella typhimurium; test: Mutagenic activity in Salmonella typhimurium TA98 at 0.312 to 5 mg/plate measured after incubation of upside down for 48 hrs in presence of liver S9 mixture; format: toxicity, organism-based; settings: salmonella enterica subsp. enterica serovar typhimurium, s9, 48 h; summary of the method: as §3
[19] = test system: Salmonella typhimurium; test: Mutagenic activity in Salmonella typhimurium TA98 at 0.312 to 5 mg/plate measured after incubation of upside down for 48 hrs in absence of liver S9 mixture; format: toxicity, organism-based; settings: salmonella enterica subsp. enterica serovar typhimurium; summary of the method: as §3
[20] = test system: Salmonella typhimurium; test: Mutagenic activity in Salmonella typhimurium TA100 at 0.312 to 5 mg/plate measured after incubation of upside down for 48 hrs in presence of liver S9 mixture; format: toxicity, organism-based; settings: salmonella enterica subsp. enterica serovar typhimurium, s9, 48 h; summary of the method: as §3
[21] = test system: Salmonella typhimurium; test: Mutagenic activity in Salmonella typhimurium TA100 at 0.312 to 5 mg/plate measured after incubation of upside down for 48 hrs in absence of liver S9 mixture; format: toxicity, organism-based; settings: salmonella enterica subsp. enterica serovar typhimurium; summary of the method: as §3
[22] = test system: Salmonella typhimurium; test: Mutagenic activity in Salmonella typhimurium TA102 at 0.312 to 5 mg/plate measured after incubation of upside down for 48 hrs in presence of liver S9 mixture; format: toxicity, organism-based; settings: salmonella enterica subsp. enterica serovar typhimurium, s9, 48 h; summary of the method: as §3
[23] = test system: Salmonella typhimurium; test: Mutagenic activity in Salmonella typhimurium TA102 at 0.312 to 5 mg/plate preincubated for 20 mins before addition in absence of liver S9 mixture; format: toxicity, organism-based; settings: salmonella enterica subsp. enterica serovar typhimurium; summary of the method: as §2
[24] = test system: Salmonella typhimurium; test: Mutagenic activity in Salmonella typhimurium TA102 at 0.312 to 5 mg/plate measured after incubation of upside down for 48 hrs in absence of liver S9 mixture; format: toxicity, organism-based; settings: salmonella enterica subsp. enterica serovar typhimurium; summary of the method: as §3

SMILES	IC50 [1] [µg/mL]	IC50 [2] [µg/mL]	IC50 [3] [µg/mL]	IC50 [4] [µg/mL]	Activity [5]	Activity [6]	Activity [7]	Activity [8]	Activity [9]	Activity [10]	Activity [11]	Activity [12]	Activity [13]	Activity [14]	Activity [15]	Activity [16]	Activity [17]	Activity [18]	Activity [19]	Activity [20]	also measured
CCC(C)COC(=O)Nc1nc(=O)n([C@@H]2O[C@H](C)[C@H]3OC(=O)O[C@H]32)cc1F (stereo not given in full)	330 (≈ 856 µM)	200 (≈ 519 µM)	70 (≈ 182 µM)	0.18 (≈ 0.467 µM)	Non-toxic	Non-toxic	Non-toxic	Non-toxic	Non-toxic	Non-toxic	Non-toxic	Non-toxic	Non-toxic	Non-toxic	Non-toxic	Non-toxic	Non-toxic	Non-toxic	Non-toxic	Non-toxic	Activity [21]: Non-toxic; Activity [22]: Non-toxic; Activity [23]: Non-toxic; Activity [24]: Non-toxic
O=c1[nH]cc(F)c(=O)[nH]1 [FLUOROURACIL]	280 (≈ 2150 µM)	170 (≈ 1310 µM)	690 (≈ 5300 µM)	0.04 (≈ 0.308 µM)																	
CCC(C)COC(=O)Nc1nc(=O)n([C@@H]2O[C@H](C)[C@@H](O)[C@H]2O)cc1F (stereo not given in full)	370 (≈ 1030 µM)	250 (≈ 696 µM)	120 (≈ 334 µM)	0.09 (≈ 0.25 µM)	Non-toxic	Non-toxic	Non-toxic	Non-toxic	Non-toxic	Non-toxic	Non-toxic	Non-toxic	Non-toxic	Non-toxic	Non-toxic	Non-toxic	Non-toxic	Non-toxic	Non-toxic	Non-toxic	Activity [21]: Non-toxic; Activity [22]: Non-toxic; Activity [23]: Non-toxic; Activity [24]: Non-toxic
C[C@H]1O[C@@H](n2cc(F)c(NC(=O)Oc3ccc(Cl)cc3)nc2=O)[C@H](O)[C@@H]1O	90 (≈ 225 µM)	70 (≈ 175 µM)	100 (≈ 250 µM)	0.03 (≈ 0.075 µM)	Non-toxic	Non-toxic	Non-toxic	Non-toxic	Non-toxic	Non-toxic	Non-toxic	Non-toxic	Non-toxic	Non-toxic	Non-toxic	Non-toxic	Non-toxic	Non-toxic	Non-toxic	Non-toxic	Activity [21]: Non-toxic; Activity [22]: Non-toxic; Activity [23]: Non-toxic; Activity [24]: Non-toxic
CC(C)CCOC(=O)Nc1nc(=O)n([C@@H]2O[C@H](C)[C@@H](O)[C@H]2O)cc1F	370 (≈ 1030 µM)	250 (≈ 696 µM)	120 (≈ 334 µM)	0.09 (≈ 0.25 µM)	Non-toxic	Non-toxic	Non-toxic	Non-toxic	Non-toxic	Non-toxic	Non-toxic	Non-toxic	Non-toxic	Non-toxic	Non-toxic	Non-toxic	Non-toxic	Non-toxic	Non-toxic	Non-toxic	Activity [21]: Non-toxic; Activity [22]: Non-toxic; Activity [23]: Non-toxic; Activity [24]: Non-toxic
